# Experimental data taken from ChEMBL document CHEMBL5338772, “Stereochemical Control of Splice Modulation in FD-895 Analogues” (J Med Chem, 2023).
# Activity calls are given as the source filed them. No cut-off for these calls is given here.
# Legend:
# HCT-116 [1] = test: Cytotoxicity against human HCT-116 cells assessed as reduction in cell viability at 44 nM incubated for 4 hrs by MTS assay; type: toxicity, cell-based; conditions: hct-116, 4 h, 0.044 µM
# HCT-116 [2] = test: Modulation of splicing in PLK-1 pre-mRNA in human HCT-116 cells assessed as effect on exon 3 inclusion at 44 nM incubated for 4 hrs by qRT-PCR analysis; type: functional, cell-based; conditions: filed as modulator
# DNAJB1 pre-mRNA [3] = test: Modulation of splicing in DNAJB1 pre-mRNA in human HCT-116 cells assessed as intron 2 retention level at 44 nM incubated for 4 hrs by qRT-PCR analysis; type: functional, cell-based; conditions: filed as modulator
# SF3B2 pre-mRNA [4] = test: Modulation of splicing in SF3B2 pre-mRNA in human HCT-116 cells assessed as intron 10 retention level at 44 nM incubated for 4 hrs by qRT-PCR analysis; type: functional, cell-based; conditions: filed as modulator
# Summary of the method: (§1)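 HCT-116 cells in supplemented McCoy's 5a, compound added from DMSO stock to a final 0.5% DMSO, 4 h at a single standardized concentration per analogue. Total RNA isolated and DNase-treated (1 µg). qPCR used 2.5 µM each primer on 5 ng cDNA, 40 cycles. Intron retention was computed by the 2^-CT method relative to GAPDH and expressed versus untreated cells set to 1.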
# [5] = Cytotoxicity against human HCT-116 cells assessed as cell growth inhibition incubated for 72 hrs by MTS assay; type: toxicity, cell-based
# Summary of the method: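 HCT-116 cells (ATCC; split every other day, no more than five generations, mycoplasma-tested) plated at 5 × 10³ cells/well in supplemented McCoy's 5a and grown 24 h at 37 °C, 5% CO₂. Compound added from DMSO (0.5% DMSO final) for 72 h. Cells washed with PBS, MTS reagent added for 2 h at 37 °C, A490 read against A690. GI₅₀ fitted from dose curves of 3 biological replicates.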
# SF3A1 pre-mRNA [6] = test: Modulation of splicing in SF3A1 pre-mRNA in human HCT-116 cells assessed as intron 6 retention level at 44 nM incubated for 4 hrs by qRT-PCR analysis; type: functional, cell-based; conditions: filed as modulator
# SF3B1 pre-mRNA [7] = test: Modulation of splicing in SF3B1 pre-mRNA in human HCT-116 cells assessed as intron 13 retention level at 44 nM incubated for 4 hrs by qRT-PCR analysis; type: functional, cell-based; conditions: filed as modulator; summary of the method: as §1
# SF3A3 pre-mRNA [8] = test: Modulation of splicing in SF3A3 pre-mRNA in human HCT-116 cells assessed as intron 5 retention level at 44 nM incubated for 4 hrs by qRT-PCR analysis; type: functional, cell-based; conditions: filed as modulator
# AURKA pre-mRNA [9] = test: Modulation of splicing in AURKA pre-mRNA in human HCT-116 cells assessed as effect on exon 4 skipping at 44 nM incubated for 4 hrs by qRT-PCR analysis; type: functional, cell-based; conditions: filed as modulator
# HCT-116 [10] = test: Cytotoxicity against human HCT-116 cells assessed as reduction in cell viability at 500 nM incubated for 24 hrs by MTS assay; type: toxicity, cell-based; conditions: hct-116, 24 h, 0.5 µM
# Summary of the method: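 HCT-116 cells plated at 5 × 10³ cells/well in supplemented McCoy's 5a and grown 24 h at 37 °C, 5% CO₂. Compound given at 500 nM, the top dose of the 24 h splicing series, in 0.5% DMSO for 24 h. Cells washed with PBS, MTS reagent added for 2 h at 37 °C, A490 read against A690.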
# SF3A1 pre-mRNA [11] = test: Modulation of splicing in SF3A1 pre-mRNA in human HCT-116 cells assessed as intron 6 retention level at 34 nM incubated for 4 hrs by qRT-PCR analysis; type: functional, cell-based; conditions: filed as modulator
# DNAJB1 pre-mRNA [12] = test: Modulation of splicing in DNAJB1 pre-mRNA in human HCT-116 cells assessed as intron 2 retention level at 34 nM incubated for 4 hrs by qRT-PCR analysis; type: functional, cell-based; conditions: filed as modulator
# HCT-116 [13] = test: Cytotoxicity against human HCT-116 cells assessed as reduction in cell viability at 34 nM incubated for 4 hrs by MTS assay; type: toxicity, cell-based; conditions: hct-116, 4 h, 0.034 µM
# SF3A3 pre-mRNA [14] = test: Modulation of splicing in SF3A3 pre-mRNA in human HCT-116 cells assessed as intron 5 retention level at 34 nM incubated for 4 hrs by qRT-PCR analysis; type: functional, cell-based; conditions: filed as modulator
# SF3B2 pre-mRNA [15] = test: Modulation of splicing in SF3B2 pre-mRNA in human HCT-116 cells assessed as intron 10 retention level at 34 nM incubated for 4 hrs by qRT-PCR analysis; type: functional, cell-based; conditions: filed as modulator; summary of the method: as §1
# HCT-116 [16] = test: Downregulation of SF3 mRNA expression in human HCT-116 cells at 34 nM incubated for 4 hrs by qRT-PCR analysis; type: functional, cell-based
# SF3B1 pre-mRNA [17] = test: Modulation of splicing in SF3B1 pre-mRNA in human HCT-116 cells assessed as intron 13 retention level at 34 nM incubated for 4 hrs by qRT-PCR analysis; type: functional, cell-based; conditions: filed as modulator; summary of the method: as §1
# SF3B1 pre-mRNA [18] = test: Modulation of splicing in SF3B1 pre-mRNA in human HCT-116 cells assessed as intron 13 retention at 100 to 500 nM incubated for 24 hrs by qRT-PCR analysis; type: functional, cell-based; conditions: dose 100-500 nM
# Summary of the method: (§2)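 HCT-116 cells in supplemented McCoy's 5a with 0.5% final DMSO were treated for 24 h at 100, 250 or 500 nM. Total RNA isolated and DNase-treated (1 µg). qPCR used 2.5 µM each primer on 5 ng cDNA, 40 cycles. Intron retention was computed by the 2^-CT method relative to GAPDH and expressed versus untreated cells set to 1.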
# SF3B2 pre-mRNA [19] = test: Modulation of splicing in SF3B2 pre-mRNA in human HCT-116 cells assessed as intron 10 retention level at 8.6 uM incubated for 4 hrs by qRT-PCR analysis; type: functional, cell-based; conditions: filed as modulator; summary of the method: as §1
# AURKA pre-mRNA [20] = test: Modulation of splicing in AURKA pre-mRNA in human HCT-116 cells assessed as effect on exon 4 skipping at 8.6 uM incubated for 4 hrs by qRT-PCR analysis; type: functional, cell-based; conditions: filed as modulator
# SF3A1 pre-mRNA [21] = test: Modulation of splicing in SF3A1 pre-mRNA in human HCT-116 cells assessed as intron 6 retention level at 8.6 uM incubated for 4 hrs by qRT-PCR analysis; type: functional, cell-based; conditions: filed as modulator
# SF3A3 pre-mRNA [22] = test: Modulation of splicing in SF3A3 pre-mRNA in human HCT-116 cells assessed as intron 5 retention at 100 to 500 nM incubated for 24 hrs by qRT-PCR analysis; type: functional, cell-based; conditions: dose 100-500 nM
# Summary of the method: (§3)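 HCT-116 cells in supplemented McCoy's 5a with 0.5% DMSO, treated 24 h at 100, 250 or 500 nM; untreated cells as control. Total RNA isolated, 1 µg DNase I-treated, reverse transcribed. qPCR on 5 ng cDNA with 2.5 µM each primer, 40 cycles of 95 °C 30 s, 55 °C 60 s, 72 °C 60 s. Splice-event primers for intron retention or exon skipping; SF2 primers measure total expression. 2^-CT method relative to GAPDH, untreated set at 1.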
# HCT-116 [23] = test: Modulation of splicing in MCL-1L pre-mRNA in human HCT-116 cells assessed as intron 5 retention at 100 to 500 nM incubated for 24 hrs by qRT-PCR analysis; type: functional, cell-based; conditions: dose 100-500 nM; summary of the method: as §3
# SF3B1 pre-mRNA [24] = test: Modulation of splicing in SF3B1 pre-mRNA in human HCT-116 cells assessed as intron 13 retention level at 8.6 uM incubated for 4 hrs by qRT-PCR analysis; type: functional, cell-based; conditions: filed as modulator; summary of the method: as §1
# HCT-116 [25] = test: Modulation of splicing in PLK-1 pre-mRNA in human HCT-116 cells assessed as effect on exon 3 inclusion at 8.6 uM incubated for 4 hrs by qRT-PCR analysis; type: functional, cell-based; conditions: filed as modulator
# SF3A1 pre-mRNA [26] = test: Modulation of splicing in SF3A1 pre-mRNA in human HCT-116 cells assessed as intron 6 retention at 100 to 500 nM incubated for 24 hrs by qRT-PCR analysis; type: functional, cell-based; conditions: dose 100-500 nM; summary of the method: as §3
# SF3A3 pre-mRNA [27] = test: Modulation of splicing in SF3A3 pre-mRNA in human HCT-116 cells assessed as intron 5 retention level at 8.6 uM incubated for 4 hrs by qRT-PCR analysis; type: functional, cell-based; conditions: filed as modulator; summary of the method: as §1
# DNAJB1 pre-mRNA [28] = test: Modulation of splicing in DNAJB1 pre-mRNA in human HCT-116 cells assessed as intron 2 retention level at 8.6 uM incubated for 4 hrs by qRT-PCR analysis; type: functional, cell-based; conditions: filed as modulator
# SF3B2 pre-mRNA [29] = test: Modulation of splicing in SF3B2 pre-mRNA in human HCT-116 cells assessed as intron 10 retention at 100 to 500 nM incubated for 24 hrs by qRT-PCR analysis; type: functional, cell-based; conditions: dose 100-500 nM; summary of the method: as §2
# HCT-116 [30] = test: Cytotoxicity against human HCT-116 cells assessed as reduction in cell viability at 8.6 uM incubated for 4 hrs by MTS assay; type: toxicity, cell-based; conditions: hct-116, 4 h
# DNAJB1 pre-mRNA [31] = test: Modulation of splicing in DNAJB1 pre-mRNA in human HCT-116 cells assessed as intron 2 retention at 100 to 500 nM incubated for 24 hrs by qRT-PCR analysis; type: functional, cell-based; conditions: dose 100-500 nM; summary of the method: as §3
Structure (SMILES),Activity (HCT-116 [1]),Activity (DNAJB1 pre-mRNA [3]),Activity (SF3B2 pre-mRNA [4]),GI50 at 72 h [5] [nM],Activity (SF3A1 pre-mRNA [6]),Activity (SF3B1 pre-mRNA [7]),Activity (SF3A3 pre-mRNA [8]),Activity (AURKA pre-mRNA [9]),Activity (HCT-116 [10]),further results
CC[C@H](OC)[C@@H](C)[C@H]1O[C@@H]1[C@H](O)[C@H](C)/C=C/C=C(\C)[C@H]1OC(=O)C[C@@H](O)CC[C@@](C)(O)[C@@H](OC(C)=O)/C=C/[C@@H]1C,Non-Toxic,> 3,> 3,2.7,> 3,< 3,< 3,Active,–,Activity (HCT-116 [2]): Active
CC[C@H](OC)[C@@H](C)[C@H]1O[C@@H]1[C@H](OC)[C@H](C)/C=C/C=C(\C)[C@H]1OC(=O)C[C@H](O)CC[C@@](C)(O)[C@@H](OC(C)=O)/C=C/[C@@H]1C,Non-Toxic,> 3,> 3,2.6,> 3,< 3,< 3,Active,Non-Toxic,–
CC[C@H](OC)[C@@H](C)[C@H]1O[C@@H]1[C@H](O)[C@H](C)/C=C/C=C(\C)[C@H]1OC(=O)C[C@H](O)CC[C@@](C)(O)[C@@H](OC(C)=O)/C=C/[C@@H]1C,–,–,–,1.9,–,–,–,–,Non-Toxic,Activity (SF3A1 pre-mRNA [11]): > 3; Activity (DNAJB1 pre-mRNA [12]): > 3; Activity (HCT-116 [13]): Non-Toxic; Activity (SF3A3 pre-mRNA [14]): < 3; Activity (SF3B2 pre-mRNA [15]): > 3; Activity (HCT-116 [16]): Active; Activity (SF3B1 pre-mRNA [17]): < 3
CC[C@H](OC)[C@@H](C)[C@H]1O[C@@H]1[C@H](O)[C@H](C)/C=C/C=C(\C)[C@H]1OC(=O)C[C@H](O)CC[C@@](C)(O)[C@H](OC(C)=O)/C=C/[C@@H]1C,–,–,–,588,–,–,–,–,Non-Toxic,Activity (SF3B1 pre-mRNA [18]): inactive; Activity (SF3B2 pre-mRNA [19]): > 3; Activity (AURKA pre-mRNA [20]): Active; Activity (SF3A1 pre-mRNA [21]): > 3; Activity (SF3A3 pre-mRNA [22]): inactive; Activity (HCT-116 [23]): inactive; Activity (SF3B1 pre-mRNA [24]): < 3; Activity (HCT-116 [25]): Active; Activity (SF3A1 pre-mRNA [26]): inactive; Activity (SF3A3 pre-mRNA [27]): < 3; Activity (DNAJB1 pre-mRNA [28]): > 3; Activity (SF3B2 pre-mRNA [29]): inactive; Activity (HCT-116 [30]): Non-Toxic; Activity (DNAJB1 pre-mRNA [31]): inactive
CC[C@H](OC)[C@@H](C)[C@H]1O[C@@H]1[C@@H](O)[C@H](C)/C=C/C=C(\C)[C@H]1OC(=O)C[C@H](O)CC[C@@](C)(O)[C@H](OC(C)=O)/C=C/[C@@H]1C,–,–,–,860,–,–,–,–,–,–
CC[C@H](OC)[C@@H](C)[C@H]1O[C@@H]1[C@H](O)[C@H](C)/C=C/C=C(\C)[C@@H]1OC(=O)C[C@H](O)CC[C@@](C)(O)[C@@H](OC(C)=O)/C=C/[C@H]1C,–,–,–,41300,–,–,–,–,–,–
